Series [1] concerns the target Cytochrome P450 2C9 (Homo sapiens, UniProt P11712). Nature of the series: Inhibition of CYP2C9 (unknown origin) at 10 uM. In kind it is ADME.
Series [2] can be described thus: AUC in Sprague-Dawley rat at 2 mg/kg, po. The conditions noted are these: plasma. In kind it is ADME, organism-based. Further details: dose 2 mg/kg, route oral; call rule not given here.
Series [3] concerns Rattus norvegicus. Description: Reduction in plasma triglyceride level in Sprague-Dawley rat at 0.1 mg/kg, po treated 30 mins prior to olive oil administration measured 3 hrs post olive oil administration relative to vehicle-treated control. In kind it is functional. Further details: scale not given: the % may be the effect or the level left. The method in brief: (§1)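 Animals received vehicle or compound by oral gavage, then olive oil (5 mL/kg) by oral gavage 30 min later. Plasma triglycerides were measured before dosing and 3 h after the oil. The read-out was the change in TG from pre-dose, compared with vehicle-treated animals.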

The target in series [4] is Cytochrome P450 3A4 (Homo sapiens, UniProt P08684). Nature of the series: Inhibition of CYP3A4 (unknown origin) at 10 uM. In kind it is ADME.
Series [5] in a line: Oral Bioavailability in CD1 mouse at 2 mg/kg. In kind it is ADME, organism-based. The conditions noted are these: in vivo.
Series [6] can be described thus: Clearance in rhesus monkey at 0.2 mg/kg, iv. The conditions noted are these: in vivo. Further details: dose 0.2 mg/kg, route intravenous. In kind it is ADME, organism-based, Macaca mulatta.
The nature of series [7]: Volume of distribution at steady state in CD1 mouse at 0.5 mg/kg, iv. In kind it is ADME, organism-based. As to conditions: in vivo, read-out: Vdss. Also noted: dose 0.5 mg/kg, route intravenous.
The subject of series [8] is Rattus norvegicus. Nature of the series: Reduction in plasma triglyceride level in Sprague-Dawley rat at 1 mg/kg, po treated 30 mins prior to olive oil administration measured 3 hrs post olive oil administration relative to vehicle-treated control. The format is functional. Also noted: scale not given: the % may be the effect or the level left. The method in brief: as §1

A short description of series [9]: Half life in Sprague-Dawley rat at 1 mg/kg, iv. The format is ADME, organism-based. Further details: dose 1 mg/kg, route intravenous. The conditions noted are these: in vivo.
Series [10] is described as follows: Volume of distribution at steady state in rhesus monkey at 0.2 mg/kg, iv. Further details: dose 0.2 mg/kg, route intravenous. The conditions noted are these: in vivo, read-out: Vdss. In kind it is ADME, organism-based, Macaca mulatta.
The target in series [11] is Cytochrome P450 2D6 (Homo sapiens, UniProt P10635). Nature of the series: Inhibition of CYP2D6 (unknown origin) at 10 uM. In kind it is ADME.
Series [12] can be described thus: Clearance in CD1 mouse at 0.5 mg/kg, iv. In kind it is ADME, organism-based. Also noted: dose 0.5 mg/kg, route intravenous. The conditions noted are these: in vivo.
Series [13] has as its target T1, Cytochrome P450 1A2 (Homo sapiens, UniProt P05177).
T1 sequence (P05177 whole entry): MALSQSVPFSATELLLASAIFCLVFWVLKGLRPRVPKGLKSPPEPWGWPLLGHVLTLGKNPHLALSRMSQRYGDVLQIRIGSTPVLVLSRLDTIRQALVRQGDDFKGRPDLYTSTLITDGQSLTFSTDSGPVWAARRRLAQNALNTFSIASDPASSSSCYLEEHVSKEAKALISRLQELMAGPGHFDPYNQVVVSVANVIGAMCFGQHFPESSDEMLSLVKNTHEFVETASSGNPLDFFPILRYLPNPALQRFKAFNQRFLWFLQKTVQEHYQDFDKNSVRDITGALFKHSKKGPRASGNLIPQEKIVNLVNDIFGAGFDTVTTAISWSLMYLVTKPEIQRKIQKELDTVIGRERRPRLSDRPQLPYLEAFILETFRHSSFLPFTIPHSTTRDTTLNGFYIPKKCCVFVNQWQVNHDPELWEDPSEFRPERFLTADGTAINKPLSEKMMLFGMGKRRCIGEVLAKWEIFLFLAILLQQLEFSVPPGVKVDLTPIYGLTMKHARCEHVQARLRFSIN
Description: Inhibition of CYP1A2 (unknown origin) at 10 uM. The format is ADME.

Series [14] in a line: Drug metabolism in Sprague-Dawley rat liver S9 fraction assessed as 2-hydroxy compound formation by MS/MS analysis. The format is ADME, subcellular.
The nature of series [15]: AUC in Sprague-Dawley rat at 100 mg/kg, po. The format is ADME, organism-based. Also noted: dose 100 mg/kg, route oral. The conditions noted are these: plasma.
Series [16] is described as follows: Half life in CD1 mouse at 0.5 mg/kg, iv. In kind it is ADME, organism-based. Also noted: dose 0.5 mg/kg, route intravenous. The conditions noted are these: in vivo.
Series [17] in a line: AUC in beagle dog at 5 mg/kg, po. The format is ADME, organism-based, Canis lupus familiaris. Also noted: dose 5 mg/kg, route oral. As to conditions: plasma.
A short description of series [18]: AUC in C57BL/6J mouse at 0.3 mg/kg, po. In kind it is ADME, organism-based. Also noted: dose 0.3 mg/kg, route oral. As to conditions: plasma.
Series [19] is described as follows: AUC in cynomolgus monkey at 100 mg/kg, po administered as single dose relative to control. In kind it is ADME, organism-based, Macaca fascicularis. The conditions noted are these: plasma. Also noted: dose 100 mg/kg, route oral. The gist of the method: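 Cynomolgus monkeys received a single oral dose of 100 mg/kg. Plasma AUC was recorded alongside plasma liver enzymes ALT and AST.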

Series [20] can be described thus: Half life in beagle dog at 0.5 mg/kg, iv. The format is ADME, organism-based, Canis lupus familiaris. Also noted: dose 0.5 mg/kg, route intravenous. As to conditions: in vivo.
Series [21] can be described thus: Oral bioavailability in Sprague-Dawley rat at 5 mg/kg. The conditions noted are these: in vivo. The format is ADME, organism-based.
Series [22] can be described thus: Clearance in Sprague-Dawley rat at 0.7 mg/kg, iv. The format is ADME, organism-based. Further details: dose 0.7 mg/kg, route intravenous. The conditions noted are these: in vivo.
A short description of series [23]: Half life in Sprague-Dawley rat at 0.7 mg/kg, iv. Also noted: dose 0.7 mg/kg, route intravenous. As to conditions: in vivo. In kind it is ADME, organism-based.
For series [24], the system named is Mus musculus. Description: Reduction in plasma triglyceride level in C57BL/6J mouse at 0.1 mg/kg, po treated 30 mins prior to olive oil administration measured 3 hrs post olive oil administration relative to vehicle-treated control. The format is functional. Also noted: scale not given: the % may be the effect or the level left. The gist of the method: as §1

Series [25] has as its system Cynomolgus monkey. Nature of the series: Toxicity in cynomolgus monkey assessed as elevation of prolongation of QTc interval at 10 to 30 mg/kg/day, po qd by 21-day multiple-dose toxicity study relative to control. The format is organism-based, Macaca fascicularis. Also noted: route oral. The conditions noted are these: in vivo. The method in brief:
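Cynomolgus monkeys were dosed po once daily at 10 and 30 mg/kg for 21 days. ALT and AST levels, QTc intervals, and clinical and histopathological findings were assessed, and plasma AUC was recorded for each dose.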

Series [26] can be described thus: Oral bioavailability in beagle dog at 2 mg/kg. The conditions noted are these: in vivo. In kind it is ADME, organism-based, Canis lupus familiaris.
Series [27] can be described thus: Volume of distribution at steady state in cynomolgus monkey at 0.5 mg/kg, iv. In kind it is ADME, organism-based, Macaca fascicularis. Also noted: dose 0.5 mg/kg, route intravenous. The conditions noted are these: in vivo, read-out: Vdss.
Series [28] is described as follows: AUC in Sprague-Dawley rat at 100 mg/kg, po qd. Also noted: dose 100 mg/kg, route oral. As to conditions: plasma. In kind it is ADME, organism-based. The gist of the method:
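Sprague-Dawley rats dosed orally once daily for 14 days in a multiple-dose toxicity study at 10, 30 or 100 mg/kg. Plasma exposure was reported as AUC, and clinical and histopathological findings were recorded.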

A short description of series [29]: AUC in cynomolgus monkey at 10 mg/kg/day, po qd. In kind it is ADME, organism-based, Macaca fascicularis. Also noted: route oral. As to conditions: plasma. The gist of the method: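 Cynomolgus monkeys dosed orally once daily at 10 or 30 mg/kg for 21 days in a multiple-dose toxicity study. Plasma AUC was reported, with ALT/AST levels, QTc intervals and clinical and histopathological findings monitored.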

For series [30], the target named is T2, Sterol O-acyltransferase 1 (Homo sapiens, UniProt P35610).
T2 sequence (P35610 whole entry): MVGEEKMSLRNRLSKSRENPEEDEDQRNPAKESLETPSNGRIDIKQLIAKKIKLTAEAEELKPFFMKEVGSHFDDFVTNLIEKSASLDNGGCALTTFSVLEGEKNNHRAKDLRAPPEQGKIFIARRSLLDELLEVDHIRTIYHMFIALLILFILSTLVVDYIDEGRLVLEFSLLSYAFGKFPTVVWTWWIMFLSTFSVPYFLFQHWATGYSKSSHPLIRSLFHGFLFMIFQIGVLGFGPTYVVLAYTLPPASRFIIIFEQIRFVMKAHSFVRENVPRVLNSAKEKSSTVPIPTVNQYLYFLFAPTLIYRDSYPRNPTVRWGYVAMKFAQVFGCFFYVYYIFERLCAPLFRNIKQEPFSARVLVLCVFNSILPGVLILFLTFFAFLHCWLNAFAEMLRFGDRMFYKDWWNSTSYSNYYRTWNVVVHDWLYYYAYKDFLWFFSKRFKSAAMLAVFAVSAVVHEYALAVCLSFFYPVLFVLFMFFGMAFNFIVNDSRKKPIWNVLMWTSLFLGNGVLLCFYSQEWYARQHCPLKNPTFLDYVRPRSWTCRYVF
Description: Inhibition of human full-length flag-tagged ACAT1 expressed in baculovirus infected insect cells using [14C]palmitoyl CoA as substrate after 10 mins by scintillation counting.

Series [31] is described as follows: Oral Bioavailability in CD1 mouse at 0.3 mg/kg. In kind it is ADME, organism-based. As to conditions: in vivo.

Cytochrome P450 3A4, sequence (P08684 whole entry): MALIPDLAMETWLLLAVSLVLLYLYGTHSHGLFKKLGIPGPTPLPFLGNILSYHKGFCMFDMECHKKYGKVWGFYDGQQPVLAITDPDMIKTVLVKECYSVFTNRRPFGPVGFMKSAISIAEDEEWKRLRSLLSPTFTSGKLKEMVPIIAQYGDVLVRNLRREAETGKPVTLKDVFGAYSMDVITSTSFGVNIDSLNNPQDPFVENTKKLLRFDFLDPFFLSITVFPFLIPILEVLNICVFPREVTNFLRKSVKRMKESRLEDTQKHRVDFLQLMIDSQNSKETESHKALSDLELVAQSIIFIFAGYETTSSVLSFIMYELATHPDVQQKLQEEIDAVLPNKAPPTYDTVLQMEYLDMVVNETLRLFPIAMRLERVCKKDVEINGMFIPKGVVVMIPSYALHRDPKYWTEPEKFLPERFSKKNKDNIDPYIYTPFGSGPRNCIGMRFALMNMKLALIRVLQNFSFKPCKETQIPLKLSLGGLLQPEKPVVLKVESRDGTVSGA
Cytochrome P450 2D6, sequence (P10635 whole entry): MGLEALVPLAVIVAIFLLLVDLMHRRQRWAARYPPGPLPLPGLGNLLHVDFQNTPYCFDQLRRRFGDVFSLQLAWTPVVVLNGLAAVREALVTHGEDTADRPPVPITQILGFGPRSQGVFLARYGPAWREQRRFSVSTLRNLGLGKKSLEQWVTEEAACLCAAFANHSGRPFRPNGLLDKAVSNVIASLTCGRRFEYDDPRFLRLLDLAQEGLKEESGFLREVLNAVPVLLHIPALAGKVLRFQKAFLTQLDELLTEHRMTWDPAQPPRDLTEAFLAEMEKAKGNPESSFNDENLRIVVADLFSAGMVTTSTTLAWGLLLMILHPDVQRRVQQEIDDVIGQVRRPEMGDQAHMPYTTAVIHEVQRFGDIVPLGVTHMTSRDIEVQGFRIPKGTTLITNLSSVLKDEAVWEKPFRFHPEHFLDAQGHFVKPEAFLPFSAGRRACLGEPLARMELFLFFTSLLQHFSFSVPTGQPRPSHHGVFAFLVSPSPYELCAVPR
Cytochrome P450 2C9, sequence (P11712 whole entry): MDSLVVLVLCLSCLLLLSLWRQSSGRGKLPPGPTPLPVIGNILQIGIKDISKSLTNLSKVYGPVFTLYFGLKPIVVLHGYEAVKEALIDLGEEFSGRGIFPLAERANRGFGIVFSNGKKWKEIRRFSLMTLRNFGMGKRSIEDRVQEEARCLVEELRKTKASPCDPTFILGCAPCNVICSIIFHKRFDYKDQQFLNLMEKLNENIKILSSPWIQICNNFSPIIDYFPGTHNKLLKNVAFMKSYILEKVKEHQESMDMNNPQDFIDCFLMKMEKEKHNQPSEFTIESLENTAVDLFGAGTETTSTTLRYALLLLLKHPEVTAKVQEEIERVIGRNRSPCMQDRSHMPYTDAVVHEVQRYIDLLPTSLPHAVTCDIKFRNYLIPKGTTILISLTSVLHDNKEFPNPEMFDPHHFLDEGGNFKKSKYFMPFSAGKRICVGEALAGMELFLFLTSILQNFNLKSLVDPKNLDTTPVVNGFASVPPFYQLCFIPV

Turning to `CC1(C)Oc2ncnc(N)c2N=C1c1ccc([C@H]2CC[C@H](CC(=O)O)CC2)cc1`, the “inhibition (INH)” value in series [1], in series [4], in [11] and in series [13] was “Not Active” throughout. For the same compound, the AUC in series [2] is 1010 ng·h/mL; in series [15], 3750 µM·h; in series [17] it was 4720 ng·h/mL; in series [18], 2.6 µM·h; in series [19], 1420 µM·h. The values for the Activity in series [3] and in [8] were 68% and 110%, respectively. Moreover, the bioavailability in series [5] worked out at 40%. Besides, the clearance was 3.67 mL/min/kg in [6] and 1.83 mL/min/kg in [12]. Besides, the Vd in [7] came out at 0.79 L/kg; in series [10] it was 0.46 L/kg. In addition, the half-life is 1.7 h in [9], 4.7 h in [16] and 2.4 h in series [20]. The Drug metabolism result in series [14] is “metabolite_detected”.
For the compound `CC1(C)Oc2nc(C(F)(F)F)nc(N)c2N=C1c1ccc2c(c1)CC[C@]21CC[C@@H](CC(=O)O)CC1`, the “inhibition (INH)” value in series [1], in series [4], in [11] and in series [13] was “Not Active” each time. Further, the bioavailability in series [21] amounted to 98%; in series [26], 22%; in [31] it was 77%. Moreover, the clearance in [22] is 3.5 mL/min/kg; in series [12] it was 7.5 mL/min/kg. Also, the half-life in series [23] is 3.7 h; in series [16], 4.4 h. Besides, the figures for the Vd in series [7] and in series [27] were 2.8 L/kg and 0.44 L/kg, respectively. Also, the Activity in series [24] was 99.7%; in series [25], “Non-toxic”. Further, the AUC in series [18] worked out at 0.65 µM·h; in series [28], 677 µM·h; in series [29] it was 607 µM·h. In series [30], the IC50 is over 10 µM.

(Values after ChEMBL document CHEMBL3232847, “Discovery of 6-phenylpyrimido[4,5-b][1,4]oxazines as potent and selective acyl CoA:diacylglycerol acyltransferase 1 (DGAT1) inhibitors with in vivo efficacy in rodents” (J Med Chem, 2014).)
